Data: ChEMBL document CHEMBL3352760, “Nanomolar-Potency Small Molecule Inhibitor of STAT5 Protein” (ACS Med Chem Lett, 2014)
pIC50, pKd, pKi: −log10 of the molar value. Active and inactive are the calls of the source. The rule behind the calls is not given here.

How the values were obtained:
[1] = target: T1, Signal transducer and activator of transcription 5B (Homo sapiens, UniProt P51692); assay: Inhibition of STAT5B SH2 domain (unknown origin)-5-FAM-GpYLVLDKW interaction compound treated for 15 mins by fluorescent polarization assay
T1 sequence (P51692 whole entry): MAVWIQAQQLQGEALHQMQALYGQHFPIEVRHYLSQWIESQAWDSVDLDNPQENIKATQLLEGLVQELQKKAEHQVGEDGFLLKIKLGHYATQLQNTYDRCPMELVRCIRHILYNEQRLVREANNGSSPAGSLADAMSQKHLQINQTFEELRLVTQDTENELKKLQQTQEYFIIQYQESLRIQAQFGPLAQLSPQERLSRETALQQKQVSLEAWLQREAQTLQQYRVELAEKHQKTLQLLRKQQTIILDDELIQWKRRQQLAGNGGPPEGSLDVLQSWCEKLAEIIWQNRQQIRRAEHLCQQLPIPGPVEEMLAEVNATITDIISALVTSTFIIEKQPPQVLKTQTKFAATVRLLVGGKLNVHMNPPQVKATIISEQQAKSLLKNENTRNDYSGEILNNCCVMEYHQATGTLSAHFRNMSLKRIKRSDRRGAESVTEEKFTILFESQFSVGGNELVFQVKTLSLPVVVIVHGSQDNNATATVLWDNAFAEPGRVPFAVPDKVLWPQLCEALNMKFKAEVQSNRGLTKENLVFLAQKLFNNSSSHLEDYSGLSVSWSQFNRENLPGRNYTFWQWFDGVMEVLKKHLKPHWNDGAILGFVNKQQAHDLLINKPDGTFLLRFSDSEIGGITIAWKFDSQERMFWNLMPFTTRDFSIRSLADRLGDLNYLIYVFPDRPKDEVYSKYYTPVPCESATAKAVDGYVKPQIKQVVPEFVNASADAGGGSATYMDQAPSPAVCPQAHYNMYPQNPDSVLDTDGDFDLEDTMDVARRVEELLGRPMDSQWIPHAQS
Outline: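 Fluorescence polarization used STAT5B SH2 domain bound to the fluorescein-labelled phosphopeptide 5-FAM-GpYLVDKW, with inhibitor tested up to 100 μM. Polarization was read every 15 min over 1 h to confirm the probe stayed bound and to pick the time of maximal change. Ki values were derived from the data.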

[2] = target: JAK2/JAK1 (Homo sapiens) (UniProt P23458+O60674); assay: Inhibition of JAK1/2 (unknown origin); format: protein-complex assay
[3] = test system: MDA-MB-231; assay: Effect on total STAT3 level in human MDA-MB-231 cells at 15 uM after 5 hrs by Western blotting; format: functional, cell-based
Outline: (§1)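 MDA-MB-231 breast cancer cells carry high pSTAT3 and negligible pSTAT5. They were treated up to 20 μM and immunoblotted for pSTAT3, total STAT3 and total STAT5.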

[4] = Cytotoxicity against human CD34-positive umbilical cord cells assessed as reduction in cell viability at 10 uM after 72 hrs by CellTiter-Blue assay; format: cell-based
Outline: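 Healthy human CD34+ umbilical cord cells received a single 10 μM dose, with MV4;11 cells run alongside. Cell viability was then measured.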

[5] = target: Signal transducer and activator of transcription 3 (Homo sapiens) (UniProt P40763); conditions: MDA-MB-231, 15 uM
[6] = test system: K562; assay: Cytotoxicity against human K562 cells assessed as reduction in cell viability after 72 hrs by CellTiter-Blue assay; format: functional, cell-based; conditions: K562, 72 h
Outline: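 K562 (Bcr-Abl) and MV-4;11 (FLT3-ITD) leukemia cells were exposed to inhibitor over 0.78–50 μM for 72 h. Viability was read by CellTiter-Blue and IC50 taken from the dose series.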

[7] = test system: MV4-11; assay: Cytotoxicity against human MV4-11 cells assessed as reduction in cell viability after 72 hrs by CellTiter-Blue assay; conditions: MV4-11, 72 h
[8] = test system: MDA-MB-231; assay: Effect on total STAT5 level in human MDA-MB-231 cells at 15 uM after 5 hrs by Western blotting; format: functional, cell-based; outline: as §1
[9] = target: Receptor-type tyrosine-protein kinase FLT3 (Homo sapiens) (UniProt P36888); assay: Inhibition of FLT3 (unknown origin)
[10] = test system: K562; assay: Inhibition of STAT5 phosphorylation at Y694 residue in human K562 cells at 10 uM after 5 hrs by Western blotting; format: cell-based
Outline: (§2)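 K562 cells were treated for 5 h across a dose range, then harvested. Immunoblots probed phospho-STAT5 (Y694), total STAT5 and cleaved PARP-1.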

[11] = target: Tyrosine-protein kinase ABL1 (Homo sapiens) (UniProt P00519); assay: Inhibition of ABL (unknown origin)
[12] = test system: K562; assay: Inhibition of STAT5 phosphorylation at Y694 residue in human K562 cells after 5 hrs by Western blotting; format: cell-based; outline: as §2
[13] = target: T1, Signal transducer and activator of transcription 5B; assay: Binding affinity to full-length His-tagged STAT5B (unknown origin) by surface plasmon resonance assay
[14] = test system: K562; assay: Effect on total STAT5 level in human K562 cells at 15 uM after 5 hrs by Western blotting; format: functional, cell-based; outline: as §2
[15] = test system: K562; assay: Inhibition of STAT5 phosphorylation at Y694 residue in human K562 cells assessed as decreases in MYC expression after 5 hrs by Western blotting; format: cell-based
Outline: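 K562 cells were dosed for 5 h at the same concentrations used for pSTAT5 inhibition. MYC protein was followed by immunoblot.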

[16] = test system: K562; assay: Inhibition of STAT5 phosphorylation at Y694 residue in human K562 cells assessed as decreases in MCL-1 expression at 15 uM after 24 hrs by Western blotting; format: cell-based
Outline: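 K562 cells were exposed to 15 μM for 24 h. Lysates were immunoblotted for cleaved PARP-1, cleaved caspase-3 and MCL-1.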

Sequence of Signal transducer and activator of transcription 3 (Homo sapiens) (P40763 whole entry): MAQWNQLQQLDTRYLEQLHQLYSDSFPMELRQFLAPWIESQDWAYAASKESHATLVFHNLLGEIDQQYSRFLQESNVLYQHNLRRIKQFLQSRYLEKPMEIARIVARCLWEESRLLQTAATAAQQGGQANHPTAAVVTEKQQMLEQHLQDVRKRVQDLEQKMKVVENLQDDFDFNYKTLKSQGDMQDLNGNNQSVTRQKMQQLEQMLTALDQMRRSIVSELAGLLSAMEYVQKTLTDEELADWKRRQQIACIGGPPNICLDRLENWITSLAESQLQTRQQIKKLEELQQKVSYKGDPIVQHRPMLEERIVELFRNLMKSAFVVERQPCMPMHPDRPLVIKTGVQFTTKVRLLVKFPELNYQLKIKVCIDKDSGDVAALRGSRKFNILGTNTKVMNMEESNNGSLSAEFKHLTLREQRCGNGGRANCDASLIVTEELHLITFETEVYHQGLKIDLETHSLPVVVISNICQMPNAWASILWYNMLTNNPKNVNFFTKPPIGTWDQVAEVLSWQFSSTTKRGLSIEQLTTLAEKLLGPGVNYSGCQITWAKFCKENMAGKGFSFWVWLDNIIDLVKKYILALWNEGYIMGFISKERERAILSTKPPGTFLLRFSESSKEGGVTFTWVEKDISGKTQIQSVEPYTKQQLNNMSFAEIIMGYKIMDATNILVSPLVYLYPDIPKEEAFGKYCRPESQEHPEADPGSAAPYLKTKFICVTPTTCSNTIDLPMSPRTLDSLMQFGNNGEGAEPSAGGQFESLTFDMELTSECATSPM
Sequence of Receptor-type tyrosine-protein kinase FLT3 (Homo sapiens) (P36888 whole entry): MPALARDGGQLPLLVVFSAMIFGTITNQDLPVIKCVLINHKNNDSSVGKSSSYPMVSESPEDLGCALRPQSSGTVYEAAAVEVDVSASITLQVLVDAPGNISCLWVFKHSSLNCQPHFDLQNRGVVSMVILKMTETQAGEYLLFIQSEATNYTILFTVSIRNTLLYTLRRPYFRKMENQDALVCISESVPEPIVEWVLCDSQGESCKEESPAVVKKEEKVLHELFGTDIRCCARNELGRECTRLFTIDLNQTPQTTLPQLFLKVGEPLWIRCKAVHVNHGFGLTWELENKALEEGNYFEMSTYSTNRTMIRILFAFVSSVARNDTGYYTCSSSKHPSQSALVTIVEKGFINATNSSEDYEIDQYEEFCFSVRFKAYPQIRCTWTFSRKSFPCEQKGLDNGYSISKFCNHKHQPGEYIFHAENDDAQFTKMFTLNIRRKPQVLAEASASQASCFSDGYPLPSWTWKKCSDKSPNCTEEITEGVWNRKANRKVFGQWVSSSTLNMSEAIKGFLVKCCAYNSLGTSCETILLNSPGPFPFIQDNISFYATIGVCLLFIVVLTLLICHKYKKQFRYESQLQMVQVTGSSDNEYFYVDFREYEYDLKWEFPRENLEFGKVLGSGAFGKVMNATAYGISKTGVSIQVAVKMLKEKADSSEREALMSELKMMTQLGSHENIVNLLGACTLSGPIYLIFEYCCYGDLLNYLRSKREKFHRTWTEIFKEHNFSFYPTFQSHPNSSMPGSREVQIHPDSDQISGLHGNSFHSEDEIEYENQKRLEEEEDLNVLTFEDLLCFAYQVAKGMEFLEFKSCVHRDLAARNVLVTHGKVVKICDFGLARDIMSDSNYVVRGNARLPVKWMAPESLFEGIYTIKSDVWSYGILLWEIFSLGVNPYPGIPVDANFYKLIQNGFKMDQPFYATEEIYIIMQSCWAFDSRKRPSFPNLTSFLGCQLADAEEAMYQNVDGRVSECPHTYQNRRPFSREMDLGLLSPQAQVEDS
Sequence of Tyrosine-protein kinase ABL1 (Homo sapiens) (P00519 whole entry): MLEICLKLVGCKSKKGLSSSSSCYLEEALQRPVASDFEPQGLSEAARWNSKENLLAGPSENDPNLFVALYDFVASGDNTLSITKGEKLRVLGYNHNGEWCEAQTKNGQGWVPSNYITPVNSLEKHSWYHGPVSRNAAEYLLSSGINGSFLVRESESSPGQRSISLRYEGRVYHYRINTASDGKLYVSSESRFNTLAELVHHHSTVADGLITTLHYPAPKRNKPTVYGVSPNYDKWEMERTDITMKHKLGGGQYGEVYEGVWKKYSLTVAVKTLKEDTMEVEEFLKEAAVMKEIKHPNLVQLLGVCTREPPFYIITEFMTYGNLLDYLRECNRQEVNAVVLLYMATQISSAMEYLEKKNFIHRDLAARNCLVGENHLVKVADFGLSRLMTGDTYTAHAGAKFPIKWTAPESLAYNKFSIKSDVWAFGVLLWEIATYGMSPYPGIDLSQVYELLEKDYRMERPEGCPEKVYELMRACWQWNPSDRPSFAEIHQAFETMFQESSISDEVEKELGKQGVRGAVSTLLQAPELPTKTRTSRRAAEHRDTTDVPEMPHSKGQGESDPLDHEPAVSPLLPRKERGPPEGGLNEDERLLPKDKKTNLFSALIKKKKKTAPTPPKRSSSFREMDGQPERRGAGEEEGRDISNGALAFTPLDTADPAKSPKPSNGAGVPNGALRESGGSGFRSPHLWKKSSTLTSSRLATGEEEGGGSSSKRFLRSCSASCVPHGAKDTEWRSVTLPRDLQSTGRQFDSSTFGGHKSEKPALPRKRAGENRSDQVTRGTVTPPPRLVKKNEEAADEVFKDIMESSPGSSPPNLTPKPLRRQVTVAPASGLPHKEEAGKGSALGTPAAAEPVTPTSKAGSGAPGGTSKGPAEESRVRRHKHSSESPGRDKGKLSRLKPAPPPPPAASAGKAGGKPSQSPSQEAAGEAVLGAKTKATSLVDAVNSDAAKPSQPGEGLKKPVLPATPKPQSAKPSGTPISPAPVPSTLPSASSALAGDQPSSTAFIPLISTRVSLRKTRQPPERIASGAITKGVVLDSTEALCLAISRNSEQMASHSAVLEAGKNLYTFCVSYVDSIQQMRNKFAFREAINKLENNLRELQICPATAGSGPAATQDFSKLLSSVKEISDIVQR

Compound | pKi [1] | other results
CN(CC(=O)N(Cc1cccs1)c1ccc(C(=O)O)c(O)c1)S(=O)(=O)c1c(F)c(F)c(F)c(F)c1F | < 4.22 | –
CC(C)(C)c1cc(CN(C(=O)CN(Cc2ccc(Cl)cc2)S(=O)(=O)c2c(F)c(F)c(F)c(F)c2F)c2ccc(C(=O)O)c(O)c2)cc(C(C)(C)C)c1 | – | inhibition [2]: inactive; Activity [3]: inactive; Activity [4]: Non-toxic; inhibition [5]: inactive; pIC50 [6]: 5.52; pIC50 [7]: 5.46; Activity [8]: inactive; inhibition [9]: inactive; inhibition [10]: Active; inhibition [11]: inactive; inhibition [12]: Dose-dependent effect; pKd [13]: 7.38; Activity [14]: inactive; inhibition [15]: Dose-dependent effect; inhibition [16]: Active
CN(CC(=O)N(Cc1nccn1C)c1ccc(C(=O)O)c(O)c1)S(=O)(=O)c1c(F)c(F)c(F)c(F)c1F | < 4.22 | –
Cc1ccc(CN(C(=O)CN(C)S(=O)(=O)c2c(C)cc(C)cc2C)c2ccc(C(=O)O)c(O)c2)cc1 | < 4.22 | –
Cc1cc(C)c(S(=O)(=O)N(C)CC(=O)N(Cc2ccc3ccccc3c2)c2ccc(C(=O)O)c(O)c2)c(C)c1 | 5.18 | pIC50 [6]: 5.52
Cc1cc(C)c(S(=O)(=O)N(C)CC(=O)N(Cc2ccc(F)cc2)c2ccc(C(=O)O)c(O)c2)c(C)c1 | < 4.22 | –
CN(CC(=O)N(Cc1cc(C(C)(C)C)cc(C(C)(C)C)c1)c1ccc(C(=O)O)c(O)c1)S(=O)(=O)c1c(F)c(F)c(F)c(F)c1F | 4.94 | pIC50 [6]: 5.52
Cc1cc(C)c(S(=O)(=O)N(C)CC(=O)N(CC2CCCO2)c2ccc(C(=O)O)c(O)c2)c(C)c1 (stereo unspecified) | < 4.22 | –
Cc1cc(C)c(S(=O)(=O)N(C)CC(=O)N(CC2CC2)c2ccc(C(=O)O)c(O)c2)c(C)c1 | < 4.22 | –
Cc1cc(C)c(S(=O)(=O)N(C)CC(=O)N(Cc2c(F)c(F)c(F)c(F)c2F)c2ccc(C(=O)O)c(O)c2)c(C)c1 | < 4.22 | –
Cc1cc(C)c(S(=O)(=O)N(C)CC(=O)N(Cc2nccn2C)c2ccc(C(=O)O)c(O)c2)c(C)c1 | < 4.22 | –
CN(CC(=O)N(Cc1ccc(F)cc1)c1ccc(C(=O)O)c(O)c1)S(=O)(=O)c1c(F)c(F)c(F)c(F)c1F | < 4.22 | –
Cc1cc(C)c(S(=O)(=O)N(CC(=O)N(Cc2cc(C(C)(C)C)cc(C(C)(C)C)c2)c2ccc(C(=O)O)c(O)c2)Cc2ccc(Cl)cc2)c(C)c1 | – | pIC50 [6]: 5.52
Cc1cc(C)c(S(=O)(=O)N(C)CC(=O)N(CC23CCC(CC2)C3)c2ccc(C(=O)O)c(O)c2)c(C)c1 | < 4.22 | –
Cc1ccc(CN(C(=O)CN(C)S(=O)(=O)c2c(F)c(F)c(F)c(F)c2F)c2ccc(C(=O)O)c(O)c2)cc1 | < 4.22 | –
CN(CC(=O)N(Cc1ccc(C(C)(C)C)cc1)c1ccc(C(=O)O)c(O)c1)S(=O)(=O)c1c(F)c(F)c(F)c(F)c1F | < 4.22 | –
Cc1cc(C)c(S(=O)(=O)N(C)CC(=O)N(Cc2cccs2)c2ccc(C(=O)O)c(O)c2)c(C)c1 | < 4.22 | –
CN(CC(=O)N(CC1CC1)c1ccc(C(=O)O)c(O)c1)S(=O)(=O)c1c(F)c(F)c(F)c(F)c1F | < 4.22 | –
Cc1cc(C)c(S(=O)(=O)N(C)CC(=O)N(Cc2cc(C(C)(C)C)cc(C(C)(C)C)c2)c2ccc(C(=O)O)c(O)c2)c(C)c1 | 5.32 | pIC50 [6]: 5.52
CN(CC(=O)N(Cc1ccc2ccccc2c1)c1ccc(C(=O)O)c(O)c1)S(=O)(=O)c1c(F)c(F)c(F)c(F)c1F | 4.91 | pIC50 [6]: 5.52
CN(CC(=O)N(Cc1c(F)c(F)c(F)c(F)c1F)c1ccc(C(=O)O)c(O)c1)S(=O)(=O)c1c(F)c(F)c(F)c(F)c1F | < 4.22 | –
Cc1cc(C)c(S(=O)(=O)N(C)CC(=O)N(Cc2ccccc2)c2ccc(C(=O)O)c(O)c2)c(C)c1 | < 4.22 | –
O=C(O)c1ccc(N(Cc2ccc3ccccc3c2)C(=O)CN(Cc2ccc(Cl)cc2)S(=O)(=O)c2c(F)c(F)c(F)c(F)c2F)cc1O | – | pIC50 [6]: 5.52
CN(CC(=O)N(CC12CCC(CC1)C2)c1ccc(C(=O)O)c(O)c1)S(=O)(=O)c1c(F)c(F)c(F)c(F)c1F | < 4.22 | –
CN(CC(=O)N(CC1CCCO1)c1ccc(C(=O)O)c(O)c1)S(=O)(=O)c1c(F)c(F)c(F)c(F)c1F (stereo unspecified) | < 4.22 | –
Cc1cc(C)c(S(=O)(=O)N(C)CC(=O)N(Cc2ccc(C(C)(C)C)cc2)c2ccc(C(=O)O)c(O)c2)c(C)c1 | < 4.22 | –
Cc1cc(C)c(S(=O)(=O)N(CC(=O)N(Cc2ccc3ccccc3c2)c2ccc(C(=O)O)c(O)c2)Cc2ccc(Cl)cc2)c(C)c1 | – | pIC50 [6]: 5.52
CN(CC(=O)N(Cc1ccccc1)c1ccc(C(=O)O)c(O)c1)S(=O)(=O)c1c(F)c(F)c(F)c(F)c1F | < 4.22 | –
